# FN deposit inh = fibronectin deposition inhibition; AH1F fibroblasts, Alexa488-fibronectin deposition fluorescence, overnight; 0.086% of 350,000 active; AID 743247; inhibition, % at 12.6 µM;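 active = mean inhibition across replicates of 30% or more, regardless of how many single replicates reach that level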
#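 Material: AH1F fibroblast monolayer depositing Alexa488-labelled fibronectin into matrix | Input: 10000 AH1F cells/well | Medium: DMEM plus 2% serum, read in PBS | Reagent: Alexa488-fibronectin, 24 nM final in well | Compound dosing: One dose per compound, pinned | Schedule: 1 h adhesion, overnight exposure | Measured by: Fluorescence at 485 nm excitation, 525 nm emission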
# C2C12 statin = protects C2C12 myotubes from simvastatin toxicity; ATP luminescence, 48 h; scaled: DMSO 0, geranylgeraniol control 100; 0.78% of 330,000 active; rescue of ATP level, % at 7.49 µM;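 active = mean ATP rescue above about 67%, or every replicate alone reaching that limit, limit read from the data, passing the limit was not always enough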;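 also: myotubes were challenged with 10 µM simvastatin during compound exposure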
# FGF22 binding = shifts melting point of recombinant human FGF22; recombinant FGF22 thermal shift, SYPRO orange fluorescence; percent of sucrose octasulfate shift, DMSO zero; activity (Tm shift, normalised), % at 9.99 µM; 1.5% of 340,000 active; AID 651658;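 active = mean Tm shift, scaled 0 neutral to 100 positive control, at about 1.3% or above, every replicate too, limit read from the data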
# Target sequence (Q9HCT0 whole entry, looked up): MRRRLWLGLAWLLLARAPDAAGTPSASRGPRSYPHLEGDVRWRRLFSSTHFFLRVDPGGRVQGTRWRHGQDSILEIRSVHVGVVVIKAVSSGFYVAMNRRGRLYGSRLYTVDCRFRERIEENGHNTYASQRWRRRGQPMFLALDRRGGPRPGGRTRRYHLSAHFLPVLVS
# Ecoli rRNA inh = selective bacterial rRNA inhibition in E. coli; E. coli WT GFP vs humanized-ribosome RFP mutants, fluorescence, 24 h; active compounds read low; DMSO median 0, no signal -100; 1.6% of 350,000 active; GFP signal change (wild-type ribosome), % (no concentration beside the values);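 active = significant combined selectivity score with lowered wild-type GFP, culture density cut under 30%, mutant RFP and density less affected; inactive = any of these conditions unmet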
# SIRT5 block = blocks human SIRT5 desuccinylation of peptide. 1.1% of 330,000 active. Purified SirT5, succinyl-peptide AMC, trypsin-coupled fluorescence. inhibition, % at 15 µM; in the data active = inhibition above about 15%
# Target sequence (Q9NXA8 whole entry, looked up): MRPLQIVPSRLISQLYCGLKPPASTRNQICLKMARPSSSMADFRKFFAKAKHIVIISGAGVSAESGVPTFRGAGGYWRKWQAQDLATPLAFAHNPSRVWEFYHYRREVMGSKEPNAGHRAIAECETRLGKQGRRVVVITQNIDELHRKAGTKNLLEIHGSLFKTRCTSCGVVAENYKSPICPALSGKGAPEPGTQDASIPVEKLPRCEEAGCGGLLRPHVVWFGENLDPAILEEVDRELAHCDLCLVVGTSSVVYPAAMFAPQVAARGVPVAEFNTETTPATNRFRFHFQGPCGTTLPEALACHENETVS
# E-sel inducer = induces E-selectin expression in human endothelial cells. P16581. HUVEC E-selectin immunofluorescence imaging; normalized: neutral wells 0, TNF-alpha wells 100. activation, % at 7.58 µM. 0.37% of 260,000 active;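 active = mean E-selectin-positive cell signal at least 10% of the positive control, reached in at least 60% of replicates, without over 20% cell loss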
#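 Material: HUVEC primary endothelial cells; Amount: 3,000 cells per well; Dosing: single concentration; Medium: EGM-2 growth medium on 0.1% gelatin-coated wells; Read-out basis: percent E-selectin-positive cells; Signal: immunofluorescence imaging; Control set: TNF-alpha, DMSO.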
# Numbers stand for hits; - = inactive; . = not tested or not shown. An excerpt weighted towards active compounds, which were near 4% of everything screened.
SMILES,FN deposit inh,C2C12 statin,FGF22 binding,Ecoli rRNA inh,SIRT5 block,E-sel inducer
C[C@H](CO)N1C[C@H](C)[C@@H](CN(C)C(=O)C2CCCCC2)Oc2cc(-c3ccc(F)cc3)ccc2S1(=O)=O,-,-,-,-,-,-
COC(=O)Cc1nnn2c1[C@H](C)[C@@H](OC)c1cccc(Cl)c1-2,-,.,82.2,-,.,-
CCCCN(CCCC)S(=O)(=O)c1ccc(NC(=O)CN2CCOCC2)cc1,.,130,-,-,-,.
NCC[C@H]1CC[C@H](NC(=O)CCN2CCCCC2)[C@@H](CO)O1,-,-,-,-,-,-
Cc1cccc(NC(=S)NC2CC3C=CC2C3)c1 (stereo not given),-,100,-,-21,.,-
Cc1ccc2[nH]c(C(=O)NN=C3CCCCC3)c(-c3ccccc3)c2c1,-,.,42.9,-,-,-
Cc1sc2nc(CN3CCOCC3)nc(N3CCN(S(=O)(=O)c4ccccc4)CC3)c2c1C,-,-,-,-24.4,-,.
O=C(N/N=C/c1ccc(O)cc1)c1cc(-c2ccc3c(c2)OCO3)n[nH]1,-,-,-,-,-,.
CC(C)NC(=O)Nc1ccc2c(c1)CC(=O)N([C@@H](C)CO)C[C@@H](C)[C@H](CN(C)Cc1ccc(Oc3ccccc3)cc1)O2,.,-,-,-,-,-
Cc1ccc(C(=O)NC(=C(Cl)Cl)S(=O)(=O)c2ccc(Cl)cc2)cc1,-,.,-,-24,-,.
O=C(C[C@H]1C[C@H]2c3cc(NC(=O)C4CCOCC4)ccc3O[C@H]2[C@H](CO)O1)NCc1ccc2c(c1)OCO2,.,-,-,-,.,-
COCC#Cc1ccc2c(c1)O[C@@H](CN(C)C(=O)C1CC1)[C@@H](C)CN([C@H](C)CO)S2(=O)=O,-,-,-,-,-,-
CC(=O)N(C)C[C@@H]1Oc2ncccc2C(=O)N(C)C[C@H]1C,-,.,.,-,.,.
C[C@H]1CN([C@@H](C)CO)C(=O)c2c(c3ccccc3n2C)-c2ccccc2CO[C@@H]1CN(C)S(=O)(=O)c1ccc(Cl)cc1,-,.,-,-,-,-
C[C@@H]1CN([C@@H](C)CO)S(=O)(=O)c2ccc(C#CCN(C)C)cc2O[C@@H]1CN(C)Cc1ccccc1,.,-,-,-,-,-
Clc1cccc(-c2noc3ncnc(Nc4ccc5c(c4)OCO5)c23)c1,-,-,-,-21.6,-,-
COC(=O)c1cccc(NC2CC(=O)N(c3ccc(OC)c(OC)c3)C2=O)c1 (stereo not given),-,.,.,.,.,.
COc1ccc(C=O)cc1COc1ccc([N+](=O)[O-])c(C)c1,-,-,-,-,-,369
CN(C)C(=O)c1cccc(-c2ccc3c(c2)[C@H]2[C@H](CCN2C(=O)C2CCCC2)[C@@H](CO)N3)c1,-,.,.,-,.,-
C[C@@H]1CN([C@@H](C)CO)S(=O)(=O)c2ccc(-c3cccc(F)c3)cc2O[C@H]1CN(C)S(=O)(=O)c1ccc(F)cc1,-,-,-,-,-,-
CCCC(=O)N1CC2(CCN(S(C)(=O)=O)CC2)c2c([nH]c3cc(OC)ccc23)[C@@H]1CO,-,.,-,-,.,-
Cc1noc(C)c1NC(=O)Nc1ccc2c(c1)C(=O)N([C@H](C)CO)C[C@H](C)[C@@H](CN(C)C(=O)Nc1ccc(F)cc1)O2,-,-,-,-,-,-
O=C1NC[C@H](CCCCN2C[C@H](Cc3ccccc3)N(CCc3ccc(O)cc3)C(=O)C2=O)N(CC2CCCCC2)C1=O,-,.,-,-30,.,-
Cc1cc(Cl)ccc1OCCCC(=O)NN,-,-,-,-,-,.
CC(/C=N/Nc1nc(C)cc(=O)[nH]1)=C\c1ccccc1,-,-,43.1,-,-,-
SMILES,FN deposit inh,C2C12 statin,FGF22 binding,Ecoli rRNA inh,SIRT5 block,E-sel inducer
CCC(=O)N1C[C@@H](C)[C@H](OC)CN(C)C(=O)c2ccc(NC(=O)c3ccccc3)cc2OC[C@H]1C,-,-,-,-,-,-
Cc1cnc(C(=O)OCC(=O)c2cc(C)n(C)c2C)cn1,-,.,43.0,-,-,-
COCCN(C)C(=O)CC1C(=O)NCCN1CC(c1ccccc1)c1ccccc1 (stereo not given),-,.,44.4,.,-,.
Cc1ccccc1S(=O)(=O)N1C[C@H]2[C@@H](c3ccccc31)[C@@H](CO)N2C(=O)CC1CC1,.,-,-,-,-,-
C[C@@H]1CN([C@H](C)CO)S(=O)(=O)c2ccc(-c3ccc(F)cc3)cc2O[C@@H]1CN(C)C(=O)C1CCC1,.,-,.,-,.,-
Cc1cccc(N2C(=O)C(O)=C(C(=O)c3cccs3)C2c2ccccc2)n1 (stereo not given),-,.,-,-32,-,-
C/C(=N\NC(N)=S)c1ccccc1,-,.,-,-,-,-
CCOC(=O)c1c(NC(=O)c2c(Br)cnn2C)c(C#N)nn1-c1ccccc1,.,-,-,-29.3,-,.
CC(C)(C)C(=O)N1CCN(c2ccc(NC(=O)c3ccc([N+](=O)[O-])o3)cc2)CC1,-,133.2,-,-,-,.
Cc1ccc2c(c1)-c1c(cnn1CC(=O)O)CO2,.,92.4,.,.,.,.
O=[N+]([O-])c1ccc(N/N=C/c2ccccc2O)cc1,-,-,-,-18.6,-,.
Cc1[nH]nc2c1C(c1ccc(Br)cc1)N(Cc1ccccc1)C2=O (stereo not given),-,.,-,-25.4,-,-
Cc1ccc(S(=O)(=O)N2CCCC2CNC(=O)C(=O)NCc2ccc3c(c2)OCO3)cc1 (stereo not given),-,-,43.0,-,.,-
CN(C)c1cccc(C(=O)N/C=C/n2cnc3cc(C(F)(F)F)ccc32)c1,-,.,43,-,-,.
c1ccc(COc2cccc(-c3cc4nc(NCCOc5ccccc5)ccn4n3)c2)cc1,-,-,-,-,.,-
O=C(Nc1nccs1)[C@H]1[C@H](CO)[C@H]2Cn3c(cccc3=O)[C@H]2N1C(=O)C1CCC1,.,-,-,-,16.0,-
O=[N+]([O-])c1cnc(Sc2ccncn2)s1,-,.,-,-,.,-
CC1(C)C(c2ccc(Cl)cc2)=[N+]([O-])C2(CCCC/C2=N\O)N1O (stereo not given),.,116.3,.,.,.,.
